Reference: ChEMBL document CHEMBL1151746, “Antitumor agents 6. Synthesis, structure-activity relationships, and biological evaluation of spiro[imidazolidine-4,3'-thieno[2,3-g]quinoline]-tetraones and spiro[thieno[2,3-g]quinoline-3,5'-[1,2,4]triazinane]-tetraones with potent antiproliferative activity” (J Med Chem, 2008)

Columns and labels:
[1] = tested on: MT4; test: Antiproliferative activity against human MT4 cells after 96 hrs by MTT assay; type: functional, cell-based
Outline: (§1)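 Exponentially growing cells in RPMI 1640 with 10% FCS were resuspended at 1 × 10⁵ cells/mL in RPMI containing serial dilutions of compound (DMSO solution at 200 µM, diluted in medium). After 96 h at 37 °C, viability was read by MTT. Growth was taken as % of untreated controls, which grew at least three rounds. IC50 came from linear regression, as the mean of three independent determinations.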

[2] = tested on: ACHN; test: Antiproliferative activity against human ACHN cells after 96 hrs by MTT assay; type: functional, cell-based
Outline: (§2)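 Solid-tumor cells in their specific media with 10% FCS were seeded at 5 × 10⁴ cells/mL and left to adhere 16 h. Serially diluted compound was then added (DMSO solution at 200 µM, diluted in medium). MTT viability was read 4 days later. IC50 came from linear regression against untreated controls, which grew at least three rounds, as the mean of three independent determinations.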

[3] = tested on: HT-29; test: Antiproliferative activity against human HT-29 cells after 96 hrs by MTT assay; type: functional, cell-based; outline: as §2
[4] = tested on: CCRF-CEM; test: Antiproliferative activity against human CCRF-CEM cells after 96 hrs by MTT assay; type: functional, cell-based; outline: as §1
[5] = tested on: MCF7; test: Antiproliferative activity against human MCF7 cells after 96 hrs by MTT assay; type: functional, cell-based; settings: MCF7, 96 h; outline: as §2
[6] = tested on: SF-268; test: Antiproliferative activity against human SF-268 cells after 96 hrs by MTT assay; type: functional, cell-based; settings: SF-268, 96 h; outline: as §2
[7] = tested on: HeLa; test: Antiproliferative activity against human HeLa cells after 96 hrs by MTT assay; type: functional, cell-based; outline: as §2
[8] = tested on: CCRF-SB; test: Antiproliferative activity against human CCRF-SB cells after 96 hrs by MTT assay; type: functional, cell-based; outline: as §1
[9] = tested on: XF498; test: Antiproliferative activity against human XF498 cells after 96 hrs by MTT assay; type: functional, cell-based; settings: XF498, 96 h; outline: as §2
[10] = tested on: MRC5; test: Antiproliferative activity against human MRC5 cells after 96 hrs by MTT assay; type: cell-based; settings: MRC5, 96 h; outline: as §1

SMILES | IC50 ([1]; Homo sapiens, MT4, 96 h) [nM] | IC50 [2] [nM] | IC50 ([3]; Homo sapiens, HT-29, 96 h) [nM] | IC50 [4] [nM] | IC50 [5] [nM] | IC50 [6] [nM] | IC50 [7] [nM] | IC50 [8] [nM] | IC50 [9] [nM] | IC50 ([1]; mt4) [nM] | IC50 ([3]; ht-29) [nM] | IC50 [10] [nM]
CCCCc1ccc(N2C(=O)NC3(CSC4=C3C(=O)c3ncccc3C4=O)C2=O)cc1 (racemic) | 200 | 50 | 50 | 150 | 70 | 400 | 90 | 190 | 950 | – | – | –
CC(C)(C)c1ccc(N2C(=O)NC3(CSC4=C3C(=O)c3ncccc3C4=O)C2=O)cc1 (racemic) | 200 | 150 | 150 | 200 | 130 | 500 | 100 | 200 | 850 | – | – | –
Cc1ccc(N2NC(=O)NC3(CSC4=C3C(=O)c3ncccc3C4=O)C2=O)cc1 (racemic) | 100 | 500 | 200 | 70 | 410 | 2100 | 210 | 37 | 3800 | – | – | –
O=C1NN(c2ccc([N+](=O)[O-])cc2)C(=O)C2(CSC3=C2C(=O)c2ncccc2C3=O)N1 (racemic) | 5 | 650 | 1010 | 2 | 550 | 3550 | 610 | 2 | 4800 | – | – | –
O=C1NN(c2ccccc2)C(=O)C2(CSC3=C2C(=O)c2ncccc2C3=O)N1 (racemic) | 150 | 940 | 550 | 90 | 150 | 2200 | 210 | 39 | 4550 | – | – | –
O=C1NN(c2ccc(Cl)cc2)C(=O)C2(CSC3=C2C(=O)c2ncccc2C3=O)N1 (racemic) | 150 | 360 | 220 | 50 | 110 | 2000 | 150 | 51 | 2500 | – | – | –
O=C1C2=C(C(=O)c3ncccc31)C1(CS2)NC(=O)N(c2ccc([N+](=O)[O-])cc2)C1=O (racemic) | 8 | 100 | 250 | 1 | 350 | 1520 | 100 | 2 | 1030 | – | – | –
CCN(CC)c1ccc(N2C(=O)NC3(CSC4=C3C(=O)c3ncccc3C4=O)C2=O)cc1 (racemic) | 8 | 20 | 50 | 20 | 30 | 960 | 50 | 9 | 730 | – | – | –
O=C1C2=C(C(=O)c3ncccc31)C1(CS2)NC(=O)N(c2ccc(N3CCOCC3)cc2)C1=O (racemic) | 800 | 140 | 750 | 600 | 750 | 1980 | 200 | 650 | 1700 | – | – | –
Cc1ccc(N2C(=O)NC3(CSC4=C3C(=O)c3ncccc3C4=O)C2=O)cc1 (racemic) | 27 | 12 | 1 | 20 | 2 | 660 | 2 | 20 | 1350 | – | – | –
COc1ccc(N2NC(=O)NC3(CSC4=C3C(=O)c3ncccc3C4=O)C2=O)cc1 (racemic) | 80 | 430 | 650 | 35 | 230 | 2850 | 150 | 35 | 3800 | – | – | –
CCCCCc1ccc(N2C(=O)NC3(CSC4=C3C(=O)c3ncccc3C4=O)C2=O)cc1 (racemic) | 190 | 250 | 250 | 250 | 250 | 520 | 200 | 150 | 830 | – | – | –
O=C1NC(=O)C2(CSC3=C2C(=O)c2ncccc2C3=O)N1 (racemic) | – | 80 | – | 120 | 120 | 3100 | 150 | 150 | 3120 | – | – | –
O=C1C2=C(C(=O)c3ncccc31)C1(CS2)NC(=O)N(c2ccncc2)C1=O (racemic) | 3 | 80 | 2 | 2 | 10 | 1100 | 10 | 1 | 1120 | – | – | –
CCc1ccc(N2C(=O)NC3(CSC4=C3C(=O)c3ncccc3C4=O)C2=O)cc1 (racemic) | 1 | 5 | 1 | 10 | 50 | 450 | 5 | 10 | 1200 | – | – | –
O=C1NNC(=O)C2(CSC3=C2C(=O)c2ncccc2C3=O)N1 (racemic) | – | 1050 | – | 450 | 1250 | 4820 | 980 | 48 | 5000 | – | – | –
O=C1C2=C(C(=O)c3ncccc31)C1(CS2)NC(=O)N(c2ccccc2)C1=O (racemic) | 25 | 21 | 2 | 10 | 1 | 1700 | 3 | 30 | 1510 | – | – | –
COc1ccc(N2C(=O)NC3(CSC4=C3C(=O)c3ncccc3C4=O)C2=O)cc1 (racemic) | 70 | 50 | 2 | 50 | 50 | 650 | 1 | 10 | 650 | – | – | –
O=C1NC(=O)C2(CSC3=C2C(=O)c2ncccc2C3=O)N1 (single isomer, unassigned; (+)) | 130 | – | 190 | – | – | – | – | – | – | – | – | –
O=C1NNC(=O)C2(CSC3=C2C(=O)c2ncccc2C3=O)N1 (single isomer, unassigned; (-)) | – | – | – | – | – | – | – | – | – | 500 | 1600 | –
O=C1NNC(=O)C2(CSC3=C2C(=O)c2ncccc2C3=O)N1 (stereo in doubt; (+)-3) | 550 | – | 1580 | – | – | – | – | – | – | – | – | –
O=C1NC(=O)C2(CSC3=C2C(=O)c2ncccc2C3=O)N1 (stereo in doubt; (-)-2) | – | – | – | – | – | – | – | – | – | 120 | 180 | –
COc1cc([C@@H]2c3cc4c(cc3[C@@H](O[C@@H]3O[C@@H]5CO[C@@H](C)O[C@H]5[C@H](O)[C@H]3O)[C@H]3COC(=O)[C@H]23)OCO4)cc(OC)c1O [ETOPOSIDE] | 1250 | 2150 | 2500 | 1200 | 1000 | 3250 | 3000 | 100 | 3450 | – | – | 3900
